Source: PubChem BioAssay
SENP6 block: SENP6 protease inhibition; 330,000 tested, 1.8% active; Recombinant SENP6 catalytic domain, aminoluciferin luminescence; AID 2599; inhibition, % at 10 µM;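 active means inhibition above about 50% at the single tested dose, limit read from the data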
SENP8 block-1: SENP8 (human) protease inhibition | recombinant SENP8, Nedd8 substrate fluorescence | 360,000 tested, 0.64% active | Q96LD8 | inhibition, % at 20 µM | AID 602440; in the data active means inhibition mostly above about 40%, no sharp cut-off; inactive means mostly below about 27%
Target sequence (Q96LD8 whole entry, looked up): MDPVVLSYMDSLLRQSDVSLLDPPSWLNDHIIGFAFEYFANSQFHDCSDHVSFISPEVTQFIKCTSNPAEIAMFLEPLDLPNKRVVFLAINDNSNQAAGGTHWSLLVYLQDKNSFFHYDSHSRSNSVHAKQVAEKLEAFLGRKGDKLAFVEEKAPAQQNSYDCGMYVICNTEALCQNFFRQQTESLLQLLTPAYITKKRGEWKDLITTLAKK
SENP8 block-2: SENP8 protease inhibition | AID 2540 | inhibition, % at 10 µM | 330,000 tested, 1.2% active | purified SENP8, Z-RLRGG-aminoluciferin cleavage, luminescence | Q96LD8; in the data active means inhibition above about 50%
SENP7 inh: SENP7 protease inhibition. Q9BQF6. 330,000 tested, 1.5% active. AID 434973. recombinant SENP7, Z-RLRGG-aminoluciferin luminescence, 40 min. inhibition, % at 5 µM;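 active means inhibition above about 50% at the single test dose, limit read from the data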
Target sequence (Q9BQF6 706-1050 limits assumed): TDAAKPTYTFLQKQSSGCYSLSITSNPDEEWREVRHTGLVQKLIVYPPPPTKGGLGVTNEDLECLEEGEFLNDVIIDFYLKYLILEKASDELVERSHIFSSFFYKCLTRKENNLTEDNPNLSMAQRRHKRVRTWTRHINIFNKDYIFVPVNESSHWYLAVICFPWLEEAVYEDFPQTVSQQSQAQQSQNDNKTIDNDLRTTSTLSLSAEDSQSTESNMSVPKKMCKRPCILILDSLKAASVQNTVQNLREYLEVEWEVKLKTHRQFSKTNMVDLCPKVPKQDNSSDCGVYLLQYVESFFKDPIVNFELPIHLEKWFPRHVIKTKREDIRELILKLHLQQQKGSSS
SENP1 inh: blocks the human SENP1 SUMO protease catalytic domain; Q9P0U3; recombinant SENP1 catalytic domain, CyPet-SUMO1-YPet FRET cleavage; inhibition, % at 10 µM; 360,000 tested, 0.21% active; AID 624204;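 active means inhibition at least 30% at 10 µM, raw YFP signal under a set limit, fluorescence ratio 0.5 to 1.5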
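Material: hSENP1 catalytic domain, recombinant; medium: Tris pH 8 with BME, BSA, NP40 and catalase; compound: single concentration of 10 µM compound, 0.5% DMSO final; technique: FRET read of cyan and yellow fluorescence; timing: 50 min enzyme reaction, room temperature, light-protected; reagent: SFCypet-SUMO1-SFYpet substrate at 25 nM; control set: no-enzyme low, enzyme-DMSO high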
CendR NRP1 mod: modulators of CendR peptide binding to human neuropilin-1; O14786; FAM-RPARPAR peptide binding to NRP-1, fluorescence polarization; inhibition, % at 25 µM; 360,000 tested, 0.85% active; AID 602438;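 active means inhibition or corrected inhibition above about 18%, plus a signal ratio from 0.5 to 1.5, limit read from the data, passing the limit was not always enough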
SENP8 conf: confirmation of human SENP8 protease inhibitors; 6,200 tested, 40% active; shares compounds with SENP7 inh; Recombinant SENP8, Z-RLRGG-aminoluciferin luminescence, 60 min; inhibition, % at 12.5 µM;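 active means mean inhibition across replicates above about 50%, limit read from the data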
SENP6 conf: human SENP6 inhibition, confirmed | shares compounds with SENP7 inh | recombinant SENP6, Z-RLRGG-aminoluciferin luminescence | inhibition, % at 12.5 µM | 6,200 tested, 58% active | AID 488915
SENP7 confirm: human SENP7 inhibition, confirmed. inhibition, % at 12.5 µM. shares compounds with SENP7 inh. 6,200 tested, 69% active. recombinant SENP7, Z-RLRGG-aminoluciferin luminescence, 40 min
Casp3 SENP sel: selectivity test for SENP inhibitors: human caspase-3 inhibition; shares compounds with SENP7 inh; purified caspase-3, Z-DEVD-aminoluciferin luminescence, 60 min; inhibition, % at 12.5 µM; 6,200 tested, 60% active; AID 488918;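 active means mean inhibition above about 50%, limit read from the data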
SENP luc ctr: interferes with luciferase luminescence in SENP counter-screen; inhibition, % at 12.5 µM; AID 488919; 6,200 tested, 39% active; shares compounds with SENP7 inh; Pre-incubated SENP8/Z-RLRGG-aminoluciferin, luciferase luminescence interference;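 active means mean inhibition above about 50% when retested at one dose, limit read from the data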
Large screens that a line does not name were inactive (follow-up assays come after a bar, where shown). Hits are enriched below; roughly 3.3% of the tested compounds scored in any of these assays.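 How the source made its calls, unless noted: active means mean inhibition above about 50% in the one-dose retest (limit read from the data); inactive means the rest.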

CCOc1cc(OCC)cc(C(=O)N2CCC[C@H]2C(=O)N2CCC[C@H]2C(=O)N(C)Cc2ccccc2)c1	none (no result: SENP6 block, SENP8 block-2, SENP7 inh)
CC(=O)Nc1cccc(Nc2cnccn2)c1	none (no result: SENP6 block, SENP8 block-2, SENP7 inh)
C(=NN=C1c2ccccc2-c2ccccc21)c1ccc2c(c1)OCO2	none (no result: SENP6 block, SENP8 block-2, SENP7 inh)
Cc1ccc(N)c([N+](=O)[O-])c1	none
CC1=NN(C(N)=S)C(=O)C1N=Nc1cccc(C(=O)O)c1 (configuration not stated)	SENP6 block 93.1, SENP8 block-2 85.0, SENP7 inh 90.7 | SENP8 conf 92.5 | SENP6 conf 91.7 | SENP7 confirm 100.2 | Casp3 SENP sel 84.4 | SENP luc ctr inactive
Cc1cc(O)c(C(C)C)cc1N=Nc1ccccc1C(=O)O	none
CC1(C(=O)NS(=O)(=O)c2ccc(Cl)s2)CCN1C(=O)C1(c2ccccc2)CCCC1 (configuration not stated)	none (no result: SENP6 block, SENP8 block-2, SENP7 inh)
Cc1ccc2nsnc2c1S(=O)(=O)N(CCO)Cc1cc2cc3c(cc2[nH]c1=O)OCCO3	SENP7 inh 71 | SENP8 conf inactive | SENP6 conf inactive | SENP7 confirm inactive | Casp3 SENP sel inactive | SENP luc ctr inactive
O=[N+]([O-])c1ccccc1COc1ccc(Cl)c2cccnc12	SENP6 block 83, SENP8 block-2 72, SENP7 inh 93 | SENP8 conf 50 | SENP6 conf 52 | SENP7 confirm 73 | Casp3 SENP sel 74 | SENP luc ctr inactive
CN=c1scc(C)n1/N=C/c1ccc2c(c1)OCO2	SENP6 block 98, SENP8 block-2 88, SENP7 inh 97 | SENP8 conf 95 | SENP6 conf 96 | SENP7 confirm 102 | Casp3 SENP sel 95 | SENP luc ctr inactive
COc1ccc(-c2nc(-c3ccc(Br)cc3)no2)c(OC)c1	none
O=C(O)c1ccc(N2Cc3ccccc3C2)cc1O	SENP6 block 70, SENP8 block-2 65 | SENP8 conf inactive | SENP6 conf 71 | SENP7 confirm 89 | Casp3 SENP sel 90 | SENP luc ctr 75
Cc1cnc(C(=O)Nc2ccccc2-n2cccc2)cn1	none
COc1ccc(/C=N\Nc2ccccn2)c(OC)c1	SENP6 block 55.0, SENP8 block-2 53.9 | SENP8 conf inactive | SENP6 conf 61.7 | SENP7 confirm 87.1 | Casp3 SENP sel 62.5 | SENP luc ctr inactive
Cc1cc(O)c(/C=N/Nc2ccccc2Cl)c(=O)o1	SENP6 block 84.3, SENP8 block-2 73.7 | SENP8 conf 72.2 | SENP6 conf 67.6 | SENP7 confirm 86.6 | Casp3 SENP sel 88.4 | SENP luc ctr 63.3
COC(=O)[C@]12CCCCC=C1N(Cc1ccc3c(c1)OCO3)C(=O)[C@H](CC(=O)NCc1ccccc1)C2	none (no result: SENP6 block, SENP8 block-2, SENP7 inh)
N#CCCN(C(=S)NC(=O)C1CCCCC1)c1ccccc1F	none
O=C(Nc1ccccc1C(=O)NCc1ccccc1)c1ccccc1	none
CCCCN1C(=O)C(CC(=O)NCCc2ccccn2)CC(C(=O)N2CCOCC2)=C1C (configuration not stated)	none (no result: SENP6 block, SENP8 block-2, SENP7 inh)
N#Cc1c(NC(=O)c2ccccc2)sc2c1CCCCC2	SENP6 block 74, SENP8 block-2 51, SENP7 inh 56 | SENP8 conf inactive | SENP6 conf inactive | SENP7 confirm inactive | Casp3 SENP sel inactive | SENP luc ctr inactive
COc1ccccc1NC(=O)Nc1ccc(N2CCOCC2)cc1	SENP6 block 64, SENP7 inh 56 | SENP8 conf 65 | SENP6 conf 62 | SENP7 confirm 87 | Casp3 SENP sel 80 | SENP luc ctr 66
CCCCNC(=O)c1nc(C2CCN(S(=O)(=O)c3ccccc3C(F)(F)F)CC2)oc1-c1ccccc1	none (no result: SENP6 block, SENP8 block-2, SENP7 inh)
O=C1C(N2CCOCC2)=Cc2cccc3cccc1c23	none (no result: SENP6 block, SENP8 block-2, SENP7 inh)
CCN(CC)c1ccc(C(=O)Nc2cccc(F)c2)cc1	SENP6 block 84, SENP8 block-2 59, SENP7 inh 59 | SENP8 conf 71 | SENP6 conf 74 | SENP7 confirm 93 | Casp3 SENP sel 64 | SENP luc ctr 68
Cc1ccc(NC(=S)c2nc3ccccc3[nH]2)cc1	SENP6 block 79, SENP8 block-2 57, SENP7 inh 55 | SENP8 conf 71 | SENP6 conf 78 | SENP7 confirm 95 | Casp3 SENP sel 60 | SENP luc ctr inactive
O=C1NC[C@H](CCCCN2C[C@H](Cc3ccccc3)N(Cc3ccccc3)C(=O)C2=O)N(CCC2CCCCC2)C1=O	none (no result: SENP6 block, SENP8 block-2, SENP7 inh)
CCC(C)[C@H]1CNC(=O)C(=O)N1CC1CCCCC1 (some centres not stated)	none (no result: SENP6 block, SENP8 block-2, SENP7 inh)
COc1cccc(OCc2cc(/C=N/Nc3ccc(C(=O)O)cc3)ccc2OC)c1	SENP6 block 86.9, SENP8 block-2 79.6 | SENP8 conf 58.2 | SENP6 conf 84.4 | SENP7 confirm 95.4 | Casp3 SENP sel inactive | SENP luc ctr inactive
COc1ccccc1/C=N/Nc1nccnc1Cl	SENP6 block 90.2, SENP8 block-2 85.2, SENP7 inh 90.8 | SENP8 conf 86.1 | SENP6 conf 84.8 | SENP7 confirm 98.5 | Casp3 SENP sel 95.3 | SENP luc ctr 89.3
CCCNC(=O)C1(C)CCCN(C/C=C/c2ccccc2)C1 (configuration not stated)	none (no result: SENP6 block, SENP8 block-2, SENP7 inh)
Cc1cccc(/C=C/c2nc3ccccc3c(=O)[nH]2)c1	SENP6 block 87, SENP8 block-2 75, SENP7 inh 97 | SENP8 conf inactive | SENP6 conf 68 | SENP7 confirm inactive | Casp3 SENP sel 79 | SENP luc ctr inactive
N/C(=N\OC(=O)c1ccc(Cl)cc1Cl)c1ccccn1	SENP6 block 99, SENP8 block-2 96, SENP7 inh 99 | SENP8 conf 97 | SENP6 conf 98 | SENP7 confirm 102 | Casp3 SENP sel 98 | SENP luc ctr 95
CN(C)/C=N/c1sc2c(c1C#N)CCC2	none
COc1ccc(C(=O)Oc2ccc3c(c2)OCO3)cc1OC	SENP6 block 57.6, SENP7 inh 60.0 | SENP8 conf inactive | SENP6 conf inactive | SENP7 confirm 80.2 | Casp3 SENP sel 65.5 | SENP luc ctr 61.3
COc1cc2c(C(=O)N3CCN(C)CC3)c(C)oc2cc1Br	none
CCOc1ccc(C(=O)CN2C(=O)NC3(CCCc4ccccc43)C2=O)cc1 (configuration not stated)	none (no result: SENP6 block, SENP8 block-2, SENP7 inh)
